Source: ChEMBL document CHEMBL1141553, “Synthesis and pharmacological activity of chalcones derived from 2,4,6-trimethoxyacetophenone in RAW 264.7 cells stimulated by LPS: quantitative structure-activity relationships” (Bioorg Med Chem, 2008)

Key:
[1] = Cytotoxicity against mouse RAW264.7 cells assessed as cell viability at 13.10 uM by MTT assay; type: cell-based; settings: read-out: Activity
[2] = tested on: RAW264.7; test: Inhibition of LPS-induced nitric oxide production in mouse RAW264.7 cells; type: functional, cell-based
Outline: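 Compounds were pre-added 30 min before LPS stimulation for 24 h. Supernatant was mixed 1:1 with Griess reagent (1% sulfanilamide, 0.1% naphthylethylenediamine dihydrochloride, 2% phosphoric acid) for 5 min at room temperature. Nitrite was read at OD 550 nm against a NaNO₂ standard curve. IC50 came from dose–inhibition curves, mean of four independent experiments.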

[3] = Cytotoxicity against mouse RAW264.7 cells assessed as cell viability at 3.78 uM by MTT assay; type: cell-based; settings: read-out: Activity
[4] = Selectivity for iNOS to eNOS
[5] = Selectivity for iNOS to nNOS

| SMILES | viability at 13.1 µM [1] [%] | IC50 [2] [µM] | viability at 3.78 µM [3] [%] | Selectivity ratio [4] | Selectivity ratio [5] |
| --- | --- | --- | --- | --- | --- |
| COc1cc(OC)c(C(=O)/C=C/c2ccc3c(c2)OCO3)c(OC)c1 | 100 | 13.1 |  |  |  |
| CC(=N)NCc1cccc(CN)c1 [1400W] |  | 3.78 | 82 | 5000 | 200 |
